PMC10692362 (Acta Pharmaceutica Sinica. B, 2023)
“And” between values parts separate entries of the source, which are not always exact repeats. Equal values may be shown once. Read-outs that look alike come from different tables or passages of the source.

Tests used:
ERα = biological target: T1, ERα (Homo sapiens, UniProt P03372); test: Immunoblot analysis of ERα degradation in MCF-7 cells; assay type: cell-based; conditions: MCF-7 cells, 1 or 5 μmol/L
T1 sequence (P03372 1-595): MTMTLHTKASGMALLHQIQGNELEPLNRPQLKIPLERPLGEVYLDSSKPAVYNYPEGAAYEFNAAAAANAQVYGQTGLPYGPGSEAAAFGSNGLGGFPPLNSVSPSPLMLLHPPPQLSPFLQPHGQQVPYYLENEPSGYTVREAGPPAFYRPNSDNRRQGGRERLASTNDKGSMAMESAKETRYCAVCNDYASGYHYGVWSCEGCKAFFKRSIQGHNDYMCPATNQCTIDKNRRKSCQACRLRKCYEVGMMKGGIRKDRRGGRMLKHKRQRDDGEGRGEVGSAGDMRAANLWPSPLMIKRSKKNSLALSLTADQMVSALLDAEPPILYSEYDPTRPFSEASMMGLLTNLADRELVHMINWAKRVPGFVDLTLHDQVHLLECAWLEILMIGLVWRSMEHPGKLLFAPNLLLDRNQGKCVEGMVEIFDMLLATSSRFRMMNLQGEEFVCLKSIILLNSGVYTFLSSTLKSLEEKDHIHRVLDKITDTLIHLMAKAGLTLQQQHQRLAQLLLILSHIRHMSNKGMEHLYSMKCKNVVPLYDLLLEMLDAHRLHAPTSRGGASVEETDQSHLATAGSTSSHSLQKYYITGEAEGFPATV

T-47D^D538G cells = test: Cell viability assay; assay type: cell-based, human; conditions: 72 h, read-out: T-47D^D538G IC50
MCF-7 cells = test: Cell viability assay; assay type: cell-based, human; conditions: read-out: MCF-7 IC50
T-47D^Y537S cells = test: Cell viability assay; assay type: cell-based, human; conditions: 72 h, read-out: T-47D^Y537S IC50
human ERβ LBD = human ERβ LBD (Homo sapiens, UniProt Q92731); test: Competitive fluorescence polarization binding assay, ERβ; conditions: for RBA ERβ: IC50 estradiol/IC50 compound × 100, estradiol = 100%
human ERα LBD = biological target: T2, human ERα LBD (Homo sapiens, UniProt P03372); test: Competitive fluorescence polarization binding assay, ERα; conditions: for RBA ERα: IC50 estradiol/IC50 compound × 100, estradiol = 100%; for α/β ratio: ratio of RBA ERα to RBA ERβ
T2 sequence (P03372 311-547 limits assumed): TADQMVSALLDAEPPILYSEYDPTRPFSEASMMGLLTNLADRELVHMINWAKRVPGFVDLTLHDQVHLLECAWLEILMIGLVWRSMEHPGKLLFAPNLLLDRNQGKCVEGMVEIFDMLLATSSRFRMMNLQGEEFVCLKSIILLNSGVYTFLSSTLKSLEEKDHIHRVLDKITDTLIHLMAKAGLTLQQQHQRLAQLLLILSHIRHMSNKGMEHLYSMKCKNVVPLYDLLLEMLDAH

T-47D cells = test: Cell viability assay; assay type: cell-based, human; conditions: 72 h, read-out: T-47D IC50
ERβ = ERβ (Homo sapiens, UniProt Q92731); test: ER transcriptional activity; assay type: cell-based; conditions: with 10 nmol/L 17β-estradiol
LCC-2 cells = test: Cell viability assay on tamoxifen-resistant LCC-2 cells; assay type: cell-based; conditions: Homo sapiens, LCC2, read-out: LCC-2 IC50
MCF-7 tumor xenograft = MCF-7 tumor xenograft model in BALB/c nude mice; assay type: in vivo; conditions: 4 mg/kg ip every other day, Day 32
How it was run: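 Female BALB/c nude mice (15–18 g, 5 weeks old) received 1 × 10⁷ MCF-7 cells in 100 μL PBS into the right axillary mammary fat pad. Tumour volume (W² × L × 0.5) and body weight were measured every 2 days. Mice were sacrificed on Day 33. Tumours were assessed by IHC (Ki-67, ERα) and ERα Western blot.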

human ERβ LBD, sequence (Q92731 264-498 limits assumed): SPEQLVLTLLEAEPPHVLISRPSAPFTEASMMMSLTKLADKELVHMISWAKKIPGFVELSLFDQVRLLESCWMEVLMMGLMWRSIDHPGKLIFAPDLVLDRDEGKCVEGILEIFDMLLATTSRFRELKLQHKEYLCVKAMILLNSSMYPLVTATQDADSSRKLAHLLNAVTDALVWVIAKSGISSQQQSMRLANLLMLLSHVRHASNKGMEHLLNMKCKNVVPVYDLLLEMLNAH
ERβ, sequence (Q92731 whole entry): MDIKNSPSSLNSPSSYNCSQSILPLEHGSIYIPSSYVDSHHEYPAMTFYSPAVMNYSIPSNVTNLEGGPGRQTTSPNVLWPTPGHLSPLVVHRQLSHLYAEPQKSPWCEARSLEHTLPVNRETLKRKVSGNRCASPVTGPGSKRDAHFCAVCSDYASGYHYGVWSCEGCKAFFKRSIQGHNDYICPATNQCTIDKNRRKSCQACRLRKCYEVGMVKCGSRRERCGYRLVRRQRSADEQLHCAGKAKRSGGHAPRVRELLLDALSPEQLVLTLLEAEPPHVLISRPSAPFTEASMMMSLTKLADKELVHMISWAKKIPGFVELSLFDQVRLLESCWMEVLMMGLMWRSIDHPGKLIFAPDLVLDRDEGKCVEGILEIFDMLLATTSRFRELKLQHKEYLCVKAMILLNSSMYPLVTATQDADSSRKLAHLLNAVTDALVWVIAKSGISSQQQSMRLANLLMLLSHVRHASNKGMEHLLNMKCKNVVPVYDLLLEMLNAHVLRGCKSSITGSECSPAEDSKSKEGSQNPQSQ

Structure (SMILES) | ERα degradation (immunoblot) (ERα) | IC50 (T-47D^D538G cells; Homo sapiens) | IC50 (MCF-7 cells; Homo sapiens, MCF7, 72 h) | IC50 (T-47D^Y537S cells; Homo sapiens) | Ki (human ERβ LBD) | RBA ERβ (human ERβ LBD) | Ki (human ERα LBD) | RBA ERα (human ERα LBD) | α/β ratio (human ERα LBD) | IC50 (T-47D cells; Homo sapiens, T47D) | IC50 (T-47D^D538G cells; cell viability) | IC50 (MCF-7 cells; cell viability, 72 h) | IC50 (T-47D^Y537S cells; cell viability) | Ki (human ERβ LBD; read-out: Ki ERβ) | Ki (human ERα LBD; read-out: Ki ERα) | IC50 (T-47D cells; cell viability) | Antagonist mode ERβ Eff (%E2) (ERβ) | IC50 (LCC-2 cells) | TGI (tumor growth inhibition) (MCF-7 tumor xenograft)
CC(C)CC(=O)Nc1ccc(C2=C(c3ccc(O)cc3)[C@H]3O[C@@H]2CC3S(=O)(=O)N(CC(F)(F)F)c2ccc(O)cc2)cc1 (mixture of isomers) [Compound 29k, N-(4-((1R,4R)-3-(4-Hydroxyphenyl)-5-(N-(4-hydroxyphenyl)-N-(2,2,2-trifluoroethyl)sulfamoyl)-7-oxabicyclo[2.2.1]hept-2-en-2-yl)phenyl)-3-methylbutanamide] | impaired degradation ability | > 31000 nM | 1060 ± 190 nM | > 31000 nM | 4.6 nM | 1.45 ± 0.12% | 1.15 nM | 2.41 ± 0.21% | 1.66 | > 31000 nM | – | – | – | – | – | – | – | – | –
CC(C)=CC(=O)Nc1ccc(C2=C(c3ccc(O)cc3)C3CC(S(=O)(=O)N(CC(F)(F)F)c4ccc(O)cc4)C2O3)cc1 (centres unmarked) [29c′] | impaired degradation ability | – | – | – | – | 2.05 ± 0.45% | – | 15.12% and 15.12 ± 0.31% | 7.37 | – | 5000 ± 360 nM | 950 ± 110 nM | 4050 ± 270 nM | 3.25 nM | 0.18 nM | 5520 ± 270 nM | – | – | –
CC/C(=C(\c1ccc(O)cc1)c1ccc(OCCN(C)C)cc1)c1ccccc1 [Compound 4-OHT, 4-hydroxytamoxifen, reference compound] | – | 9130 ± 600 nM | 670 ± 80 nM | 8900 ± 280 nM | – | – | – | – | – | 1950 ± 200 nM | – | – | – | – | – | – | 11 ± 3 %E2 | 22200 ± 1930 nM | –
CC(C)=CC(=O)Nc1ccc(C2=C(c3ccc(O)cc3)C3CC(S(=O)(=O)N(CC(F)(F)F)c4ccc(C)cc4)C2O3)cc1 (centres unmarked) [Compound 29d, N-(4-(3-(4-Hydroxyphenyl)-6-(N-(p-tolyl)-N-(2,2,2-trifluoroethyl)sulfamoyl)-7-oxabicyclo[2.2.1]hept-2-en-2-yl)phenyl)-3-methylbut-2-enamide] | – | > 31000 nM | 750 ± 210 nM | > 31000 nM | 4.87 nM | 1.37 ± 0.11% | 0.43 nM | 6.49 ± 0.21% | 4.74 | 8330 ± 220 nM | – | – | – | – | – | – | – | – | –
CC(C)=CC(=O)Nc1ccc(C2=C(c3ccc(O)cc3)C3CC(S(=O)(=O)N(CC(F)(F)F)c4ccccc4)C2O3)cc1 (centres unmarked) [Compound 29e, N-(4-(3-(4-Hydroxyphenyl)-6-(N-phenyl-N-(2,2,2-trifluoroethyl)sulfamoyl)-7-oxabicyclo[2.2.1]hept-2-en-2-yl)phenyl)-3-methylbut-2-enamide] | – | 5180 ± 310 nM | 660 ± 120 nM | 1790 ± 170 nM | 23.8 nM | 0.28 ± 0.05% | 0.29 nM | 9.50 ± 0.09% | 33.9 | 5100 ± 320 nM | – | – | – | – | – | – | – | – | –
CC(C)=CC(=O)Nc1ccc(C2=C(c3ccc(O)cc3)C3OC2CC3S(=O)(=O)N(CC(F)(F)F)c2ccc(F)cc2)cc1 (centres unmarked) [Compound 29g, N-(4-(5-(N-(4-Fluorophenyl)-N-(2,2,2-trifluoroethyl)sulfamoyl)-3-(4-hydroxyphenyl)-7-oxabicyclo[2.2.1]hept-2-en-2-yl)phenyl)-3-methylbut-2-enamide] | – | 7820 ± 470 nM | 640 ± 100 nM | > 31000 nM | 6.54 nM | 1.02 ± 0.13% | 0.37 nM | 7.52 ± 0.29% | 7.37 | 5280 ± 230 nM | – | – | – | – | – | – | – | – | –
CC(C)=CC(=O)Nc1ccc(C2=C(c3ccc(O)cc3)C3OC2CC3S(=O)(=O)N(CC(F)(F)F)c2cccc(O)c2)cc1 (centres unmarked) [Compound 29h, N-(4-(3-(4-Hydroxyphenyl)-5-(N-(3-hydroxyphenyl)-N-(2,2,2-trifluoroethyl)sulfamoyl)-7-oxabicyclo[2.2.1]hept-2-en-2-yl)phenyl)-3-methylbut-2-enamide] | effective in inducing ERα degradation | 2840 ± 140 nM | 980 ± 350 nM | 2990 ± 220 nM | 15.2 nM | 0.44 ± 0.02% | 0.35 nM | 7.89 ± 0.11% | 17.93 | 3920 ± 10 nM | – | – | – | – | – | – | – | – | –
CCN(c1ccc(OC)cc1)S(=O)(=O)C1CC2OC1C(c1ccc(O)cc1)=C2c1ccc(NC(=O)C=C(C)C)cc1 (centres unmarked) [Compound 29j, N-(4-(5-(N-Ethyl-N-(4-methoxyphenyl)sulfamoyl)-3-(4-hydroxyphenyl)-7-oxabicyclo[2.2.1]hept-2-en-2-yl)phenyl)-3-methylbut-2-enamide] | effective in inducing ERα degradation | 8250 ± 450 nM | 290 ± 30 nM | 12700 ± 530 nM | 13.1 nM | 0.51 ± 0.09% | 0.63 nM | 4.36 ± 0.33% | 8.55 | 7920 ± 190 nM | – | – | – | – | – | – | – | – | –
Nc1ccc(C2=C(c3ccc(O)cc3)C3OC2CC3S(=O)(=O)N(CC(F)(F)F)c2ccc(O)cc2)cc1 (centres unmarked) [Compound 29l, 5-(4-Aminophenyl)-N,6-bis(4-hydroxyphenyl)-N-(2,2,2-trifluoroethyl)-7-oxabicyclo[2.2.1]hept-5-ene-2-sulfonamide] | – | > 31000 nM | 3170 ± 330 nM | > 31000 nM | 2.84 nM | 2.35 ± 0.33% | 1.14 nM | 2.43 ± 0.27% | 1.03 | 8110 ± 370 nM | – | – | – | – | – | – | – | – | –
CC/C(=C(\c1ccccc1)c1ccc(OCCN(C)C)cc1)c1ccccc1 [tamoxifen, reference compound] | – | – | – | – | – | – | – | – | – | – | – | – | – | – | – | – | – | – | 87%
